Source: PubChem BioAssay (several laboratories)
The list is not random: actives were taken first. Their share in the collection is about 9.2%.
ERa coact inh = ERα–SRC-1 coactivator interaction inhibitors, primary screen, biochemical, TR-FRET, ERα LBD, estradiol-bound. 86,000 compounds, 1.7% hits. inhibition, % at 25.6 µM. Estrogen receptor (Homo sapiens), P03372. TR-FRET ER-alpha LBD / SRC-1 peptide; in the data active = inhibition above about 50%
ERa SRC1 pot = enhancers of ERα–SRC-1 coactivator binding, primary screen, biochemical, TR-FRET, ERα LBD, low estradiol | coactivator binding (% of control), % at 25.6 µM | AID 639, 2007 | 86,000 compounds, 1.3% hits | TR-FRET ERalpha-LBD/SRC-Cy5 coactivator binding, 2 h; 100 = basal binding, no effect; in the data active = activity above about 200%;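 note: binding measured in presence of low estradiol as agonist stimulus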
H69AR growth 86K = proliferation blockers of H69AR lung cancer cells, primary screen, cell-based, human, 86K library; 85,000 compounds, 6% hits; H69AR lung tumor viability, ATP luminescence, 72 h; hits give low values; AID 598, 2007; viability, % at 10 µM;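 active = viability at or below 40%; inactive = viability above 40%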;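 note: multidrug resistant small cell line overexpressing MRP-1 efflux transporter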
HUVEC prolif 384 = inhibitors of HUVEC proliferation, primary screen, cell-based, 384-well. CellTiter-Glo luminescence, 72 h; hits give low values. viability, % at 10 µM (by protocol). 86,000 compounds, 1.1% hits. AID 648, 2007;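 active = viability at or below 30%; inactive = viability above 30%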
ERb SRC1 inh = inhibitors of ERβ-SRC1 coactivator interaction, primary screen, biochemical, TR-FRET, ERβ LBD, SRC-1 peptide; TR-FRET ER-beta LBD / SRC1-Cy5 peptide binding; receptor agonist-loaded with 1 µM estradiol; 86,000 compounds, 1.3% hits; inhibition, % at 25.6 µM; AID 633, 2007; Estrogen receptor beta (Homo sapiens), Q92731;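 active = compounds whose percent inhibition of the receptor-coactivator binding signal exceeds about 50% in the single-dose screen, limit read from the data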
Target sequence (Q92731 whole entry, looked up, the tested form may be a part): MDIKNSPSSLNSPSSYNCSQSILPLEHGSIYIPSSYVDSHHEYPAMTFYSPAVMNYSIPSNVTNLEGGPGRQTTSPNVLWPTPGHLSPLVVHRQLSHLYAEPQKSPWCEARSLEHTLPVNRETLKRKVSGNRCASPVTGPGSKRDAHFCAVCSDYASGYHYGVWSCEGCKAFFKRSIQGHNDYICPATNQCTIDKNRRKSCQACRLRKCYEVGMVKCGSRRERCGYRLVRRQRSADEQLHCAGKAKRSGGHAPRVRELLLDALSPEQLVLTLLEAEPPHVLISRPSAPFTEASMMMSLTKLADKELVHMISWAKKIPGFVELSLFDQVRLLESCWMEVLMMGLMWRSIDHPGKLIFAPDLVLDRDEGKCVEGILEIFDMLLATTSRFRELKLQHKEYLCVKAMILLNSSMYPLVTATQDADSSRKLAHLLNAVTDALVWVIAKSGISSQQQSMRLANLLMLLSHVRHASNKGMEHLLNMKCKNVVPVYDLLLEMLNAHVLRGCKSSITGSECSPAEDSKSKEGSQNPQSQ
Lung fibro prol = antiproliferative effect on LL 47 fibroblasts – human, LL 47 cells, CellTiter-Glo luminescence, primary screen; LL 47 human lung fibroblast viability, ATP luminescence; hits give low values; viability, % at 10 µM; 85,000 compounds, 1.1% hits;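 active = viability at or below 50% in the single dose screen; inactive = viability above 50%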;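 note: compound exposure lasted 72 h before the ATP readout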
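Test system: LL 47 human lung fibroblasts / Incubation: 72 h compound exposure at 37 °C after overnight plating / Technique: luminescent ATP detection, CellTiter-Glo / Compound dosing: 0.1% DMSO in all compound wells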
Hits are given with their value; - = inactive; [ ] = another dose, or the depositor's remark.

SMILES	ERa coact inh	ERa SRC1 pot	H69AR growth 86K	HUVEC prolif 384	ERb SRC1 inh	Lung fibro prol
O=C(CCCOc1ccc(Cl)cc1Cl)NCC1CCCO1 (configuration not stated)	-	-	-	-	-	-
Cn1nnnc1SCC(=O)Nc1ccccc1N1CCCCC1	-	-	-	-	-	-
CCn1c(NC(C)=O)nc2ccccc21	-	-	-	-	-	-
Cc1ccc(S(=O)(=O)N2CCC(C(=O)NCCCN3CCCCCC3)CC2)cc1	-	-	-	-	-	-
Oc1ccc2c(c1)oc1cc(O)ccc12	-	-	5.2	-	-	-
COC(=O)c1c(C(=O)OC)c2ccncn2c1Cl	-	-	-	-	-	-
Cc1ccc2ccc(C3C(=O)c4ccccc4C3=O)nc2c1	-	395	-	-	-	-
Cc1ccc(-n2nc(C(=O)NCc3ccc(C)o3)c3c4ccccc4n(C)c3c2=O)cc1	-	-	-	-	-	-
COc1ccccc1CNc1nc2ccccc2n1CCN1CCCCC1	-	-	36	-	-	-
COc1ccc(C(=O)Nc2ccc3oc(-c4cccc(F)c4)nc3c2)cc1OC	-	-	-	-	-	-
CC1(C)Cc2c(sc3nc(SCC#N)n(C4CCCCC4)c(=O)c23)CO1	-	-	-	-	-	-
O=C(c1cnn2c1NC(c1ccco1)CC2C(F)(F)F)N1CCN(c2cccc(Cl)c2)CC1 (configuration not stated)	-	-	14	-	-	-
COc1ccc(C(O)C(CN2CCOCC2)c2ccccc2)cc1F (configuration not stated)	-	-	-	-	-	-
CCOc1ccc(S(=O)(=O)N2CCN(c3ccccc3)CC2)c2cccnc12	-	-	-	-	-	-
Cc1ccccc1NC(=O)CSc1nnc(-c2ccccc2)n1-c1ccccc1	-	401.7[fluorescence artefact?]	-	-	-	-
COC(=O)c1cc(Br)c(=O)n(Cc2ccc3c(c2)OCO3)c1	-	-	-	-	-	-
CC(=O)Nc1ccc(N=Cc2nc(-c3ccc(C)cc3)oc2O)cc1	81.4	-	-	-	51.3	-
Oc1oc(-c2ccccc2)nc1C=Nc1ccccc1	-	-	-	-	-	-
CCn1c(SCC(=O)N2CCOCC2)nc2oc3c(Cl)cc(Cl)cc3c(=O)c2c1=O	65[fluorescence artefact?]	-	14	-	52	-
O=C(Nc1ccc(Cl)cc1C(=O)Nc1ccccn1)c1ccco1	-	-	-	-	-	-
O=C(COC(=O)c1ccccc1S(=O)(=O)N1CCCCC1)NCC(F)(F)F	-	-	-	-	-	-
CC(=O)Oc1cccc(/C=c2\sc3nc(-c4ccco4)nn3c2=O)c1	-	-	10.5	-	-	-
COc1ccc(OC)c(-c2nc(C(N)=O)c3[nH]c(=O)n(-c4ccc(F)cc4)c3n2)c1	-	-	-	-	-	-
CCOC(=O)C1CCCN(C(=O)CCn2nc(-c3ccccc3)ccc2=O)C1 (configuration not stated)	-	-	-	-	-	-
O=C(CCN1Cc2ccccc2C1)c1ccc2c(c1)OCCO2	-	-	1.0	-	-	-
SMILES	ERa coact inh	ERa SRC1 pot	H69AR growth 86K	HUVEC prolif 384	ERb SRC1 inh	Lung fibro prol
CON(c1nc(Cl)nc(N(C)C)n1)S(=O)(=O)c1ccccc1Cl	-	-	22	-	-	-
O=C(c1cn(-c2ccccc2)nc1-c1cccs1)N1CCN(c2ccccc2)CC1	-	-	11	-	-	-
Cc1cc(S(=O)(=O)Nc2ccc(F)cc2)c(C)s1	-	-	-	-	-	-
O=C(Cc1ccc(Cl)cc1)Nc1ccc2oc(-c3ccncc3)nc2c1	-	456	32	18	-	8.1
CCc1nnc(NC(=O)C2c3ccccc3Oc3ccccc32)s1	-	-	-	-	-	-
O=C(Nc1nccs1)C1CCCN1S(=O)(=O)c1ccc(F)cc1 (configuration not stated)	-	-	-	-	-	-
Cc1ccnc(NC(=O)CCC(=O)N(CC(=O)NC2CCCCC2)CC2CCCO2)c1 (configuration not stated)	-	-	-	-	-	-
N#CC(c1ccc(Cl)cc1)c1ccc(Cl)nn1 (configuration not stated)	-	-	-	-	-	-
CC1(C)NC(=O)N(CCOCCOc2c(Cl)cc(Cl)cc2Cl)C1=O	-	-	-	-	-	-
COC(=O)c1[nH]c2cc(OC)ccc2c1NC(=O)CN1CCN(c2cccc(C)c2)C(C)C1 (configuration not stated)	-	-	15	-	-	-
N#Cc1ccccc1NC(=O)CSc1nnc(-c2ccccc2O)n1-c1ccccc1	-	-	32.9	-	-	-
CSCCOC(=O)C1=C(C)Nc2ccc(C)cc2S1	-	-	28.1	-	-	-
CCCC[n+]1ccn(C2=C([O-])c3ccccc3C(=O)/C2=N\S(=O)(=O)c2ccccc2)c1	-	-	8.6	5.1	-	-
CCNc1ccc2c(Cl)cc(=O)oc2c1	-	-	37	-	-	-
O=C(O)C1CCC(=O)N1Cc1ccccc1Cl (configuration not stated)	-	-	-	-	-	-
c1ccc(-n2cnc3cc(NCc4cccs4)ccc32)cc1	-	-	23	-	-	-
CCOC(=O)C1Cc2cc3c(cc2C1=O)CC(C(=O)OCC)C3=O (configuration not stated)	-	-	20	-	-	-
O=C(Nc1nnc(C2CC2)o1)c1ccc(S(=O)(=O)N2CCCc3ccccc32)cc1	-	-	18.4	-	-	-
O=C(CCn1nnc2ccccc21)Nc1nnc(-c2ccccc2F)s1	-	248	-	-	-	-
O=C(/C=C/Sc1ccccc1)c1ccc(Cl)cc1	-	-	1.6	-	-	32.8
CC(C)c1ccc(NC(=O)CSc2nc3c(c(=O)[nH]2)CCC3)cc1	100[fluorescence artefact?]	-	-	-	-	-
S=C(c1ccc[nH]1)N1CCOCC1	-	-	-	-	-	-
O=C(NCc1ccccc1)c1noc2c1CCCC2	-	-	-	-	-	-
CCN(CC)CCCN(C(=O)c1cccs1)c1nc(-c2ccc(OC)cc2)cs1	-	-	29	15	-	-
CCn1c(SCC(=O)N2c3ccccc3CCc3ccccc32)nc2c1c(=O)n(C)c(=O)n2C	-	-	14.3	-	-	-
C=CCNC(=O)CSc1nnc(-c2cccs2)o1	-	-	38	-	-	-
